Assay results reported in PubChem BioAssay.
Unmarked numbers belong to inactive results. Results filed as inconclusive are left out. Calls of active or inactive are those of the source.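 How the source made its calls, unless noted: active means growth inhibition above 25% in both replicates, a cutoff set 3 SD above the mean; inconclusive means above 25% in only one replicate; inactive means the rest.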

What was measured:
[1] = S. cerevisiae growth inhibition in permissive medium (OD615), pilot counter-assay for S. cerevisiae lifespan shortening project, permissive growth control (AID 705); details: OD615, 24 h, at 10 µM, stronger effect = higher value
Procedure, shortened: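 assay system = Saccharomyces cerevisiae strain carrying genetically modified DeaD replicative-lifespan system | technique = absorbance (optical density) at 615 nm | buffer or medium = permissive raffinose/galactose medium | timing = cells pre-grown 4 h, then 24 h compound exposure, 30 °C humidified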

[2] = S. cerevisiae growth inhibition in restrictive medium, OD615, pilot screen, restrictive growth control, yeast lifespan reduction project (AID 706;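 active means growth inhibition above a set limit, 3 SD over mean compound inhibition, in both replicates, cut at about 43% in these data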;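 further: modified DeaD lifespan yeast strain shifted to restrictive glucose medium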); details: OD615, 48 h, at 10 µM, stronger effect = higher value
Procedure, shortened: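 System: modified S. cerevisiae. Buffer or medium: CSMM-D glucose medium. Incubation: 4 h pre-growth plus 48 h compound exposure, 30 °C. Detection: absorbance (optical density) measured at 615 nm.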

[3] = doxorubicin toxicity protection in MRP-1 cells – H69AR cells, CellTiter-Glo, duplicate, MRP-1 activator project, pilot screen (AID 807;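 active means viability increase at or above a cutoff of the median across tested compounds plus 3 SD, cut at about 8.5% in these data, passing the limit was not always enough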;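 further: compound pretreatment 18-22 h then 72 h combined with doxorubicin; 0% = doxorubicin alone and 100% = vehicle without doxorubicin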); details: H69AR viability with doxorubicin, CellTiter-Glo luminescence; at 10 µM; stronger effect = higher value
[4] = viability of HCT116 without oncogenic beta-catenin – human colon tumor cells, pilot screen (AID 823;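 active means cell viability at or below a set limit in both duplicate runs, the limit being the all-compound median minus 4 SD, cut at about 23% in these data, passing the limit was not always enough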;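 further: 0% = wells killed by 20 µM Hyamine and 100% = untreated DMSO cell wells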); details: HCT116 beta-catenin knockout viability, CellTiter-Glo, 60 h; at 10 µM; stronger effect = lower value
[5] = viability of PTEN-null HCT116 cells – cell-based, HCT116 clonal line, CellTiter-Glo, pilot screen (AID 824;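 active means viability at or below 27.92% in each of two runs, the all-compound median minus 4 SD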;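 further: 0% = 20 µM Hyamine control and 100% = vehicle cell control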); details: HCT116 PTEN-deleted viability, 60 h, at 10 µM, stronger effect = lower value
[6] = RAM pathway blockade in budding yeast – dse1pr::URA3 reporter, 5-FOA selection, pilot screen (AID 869;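 active means inhibition over a set limit, the all-compound mean plus 3 SD, in both replicate runs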;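 further: 0% = DMSO wells with no growth and 100% = 10 µM 1-NA-PP1 with full growth; RAM network block rescues cells from 5-FOA so hits raise OD615 growth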); details: S. cerevisiae dse1pr::URA3 5-FOA growth, OD615, 2 d; at 10 µM; stronger effect = higher value; strain carries analog-sensitive mutant Cbk1 kinase

| SMILES | growth inhibition [1] | growth inhibition [2] | viability increase [3] | viability [4] | viability [5] | inhibition [6] |
| --- | --- | --- | --- | --- | --- | --- |
| O=C(NCc1ccc2c(c1)OCO2)c1nnc(Cc2ccc(F)cc2)o1 | -1.76% | 9.91% | 0.87% | 105% | 97.1% | 3.56% |
| Brc1ccc(Oc2nnnn2-c2ccccc2)cc1 | -5.57% | -3.68% | 0.29% | 95.3% | 88.9% | 1.51% |
| CCOC(=O)C1=C(N)OC2=C(C(=O)CC(C)(C)C2)C1C1CCCCC1 (configuration not stated) | -13.2% | -4.08% | -1.22% | 93.3% | 92.9% | 1.4% |
| Cc1noc(/C=C/N(C)C)c1S(=O)(=O)N1CCCC(C(=O)NCc2cccs2)C1 (configuration not stated) | 2% | -3.34% | 10.6% (active) | 93.2% | 88.5% | 0.21% |
| CCCCSc1nc2c(c(=O)[nH]c(=O)n2C)n1CCc1ccccc1 | -16.6% | -9.86% | -3.38% | 84.1% | 85.9% | 2.35% |
| COc1ccccc1OCCSc1nnnn1-c1ccc(C)cc1 | -13.8% | -6.1% | 0.71% | 79.5% | 78.7% | 2.32% |
| O=C(Cn1cc2c(n1)CCCCC2)NCCCN1CCOCC1 | -9.29% | -6.7% | 0.92% | 112% | 99.8% | 2.08% |
| CN(Cc1ccccc1)c1oc(COc2ccccc2F)nc1C#N | -1.62% | -8.97% | 2.94% | 80.2% | 80.9% | 1.07% |
| CCOC(=O)C1CCCN(C(=O)CCCn2nc(C)n3c(cc4sccc43)c2=O)C1 (configuration not stated) | -4.78% | -16.8% | -1.97% | 102% | 94.3% | 1.37% |
| N#CCCn1cc(C(CC(=O)c2ccc(Br)cc2)C(=O)O)c2ccccc21 (configuration not stated) | 3.64% | 4.21% | -3.05% | 91.7% | 96.4% | 1.56% |
| Oc1ccccc1C(=S)N1CCCCC1 | 8.11% | 23.6% | -2.83% | 94.7% | 89.8% | 2.25% |
| CCCCn1c(Oc2ccc(C(=O)OC)cc2)nc2c1c(=O)n(C)c(=O)n2C | -10.3% | -3.88% | -2.52% | 84.1% | 84.1% | 0.085% |
| Cc1noc(/C=C/NCc2cccnc2)c1S(=O)(=O)N(C)CC(=O)N1CCc2ccccc21 | -10.2% | -7.69% | -3.19% | 91.2% | 86.4% | 2.5% |
| CCOc1ccc(CN2CCNC(=O)C2CC(=O)OC)cc1 (configuration not stated) | 0.415% | -7.59% | -0.51% | 98.7% | 102% | 1.59% |
| COC(=O)CNc1c(-c2ccccn2)nc2ccc(Br)cn12 | -20.4% | 10.8% | -2.57% | 89.2% | – | 0.175% |
| COC(=O)c1c(-c2ccc(F)cc2)csc1NC(=O)c1ccco1 | -27.6% | 0.595% | 1.29% | 78.5% | – | 1.12% |
| COc1ccc(N(CC(=O)NCCSc2ccccn2)S(C)(=O)=O)cc1Cl | -5.09% | -6.72% | -3.81% | – | 97.3% | 1.44% |
| COc1ccc(Nc2nc(N)nc(CN3CCC(Cc4ccccc4)CC3)n2)cc1 | 6.83% | -0.085% | -6.58% | – | 35.8% | 0.1% |
| C(=C\c1ccccc1)/CN1CCN(c2ncnc3c2oc2ccccc23)CC1 | -2.64% | -6.73% | -3.8% | – | – | 1.36% |
| CC(C)n1c(C(=O)OCC(=O)NCc2ccc3c(c2)OCO3)cc2sccc21 | -10.2% | -12.8% | -6.26% | 53.4% | – | 2.71% |
| Nc1ccc(S(=O)(=O)N2CCCc3ccccc32)cc1 | -18.7% | -24% | -3.42% | 83% | 83% | 1.49% |
| Cc1cccc(N2CCN(C(=O)c3cc4c(=O)n(C)c5ccccc5c4n3C)CC2C)c1 (configuration not stated) | -3.86% | 3.15% | -4.81% | – | – | 1.81% |

| SMILES | growth inhibition [1] | growth inhibition [2] | viability increase [3] | viability [4] | viability [5] | inhibition [6] |
| --- | --- | --- | --- | --- | --- | --- |
| Cc1ccc(-c2nc3cnccn3c2Nc2ccc3c(c2)OCCO3)o1 | -11.4% | -5.81% | -5.2% | 92.4% | – | 1.19% |
| CCC1(C)Cc2ccccc2-c2nc3n(c(=O)c21)CCCCC3 (configuration not stated) | -8.71% | -14.2% | -1.36% | 88.1% | – | 4.02% |
| CCCCN(C)CCCNC(=O)Cn1c(=O)sc2ccccc21 | -8.58% | -10.9% | -3.13% | – | 97.5% | 1.33% |
| C=CCn1c(SCc2cc(=O)n3ccsc3n2)nc2scc(C3CC3)c2c1=O | -3.27% | -5.57% | -3.7% | – | 91.8% | 2.79% |
| COc1ccc(OC)c(NC(=O)CN(c2ccc(C(C)C)cc2)S(=O)(=O)c2c(C)noc2C)c1 | -11.5% | -12.1% | -4.81% | 56.5% | 48.1% | 2.27% |
| O=C(CCCCn1c(=O)[nH]c2ccsc2c1=O)NCC1CCCO1 (configuration not stated) | 2.62% | -0.86% | -3.45% | 97.1% | – | 1.61% |
| Cc1c(/C=N/n2cnnc2)c2ccccc2n1CCOc1ccc(Cl)cc1 | 3.74% | 17.6% | -4.25% | – | 90% | 4.12% |
| Cc1noc(/C=C/N(C)C)c1S(=O)(=O)N1CCCC(C(=O)NCc2ccc(F)cc2)C1 (configuration not stated) | -4.61% | -8.86% | – | 90.1% | 85.8% | – |
| CCN(CC)S(=O)(=O)c1cc(-c2nnc(-c3ccc(Br)cc3)o2)ccc1Cl | -10.3% | -14.6% | 1.36% | – | 41.7% | 2.41% |
| O=C(O)CC1C(=O)NCCN1C/C=C/c1ccccc1 (configuration not stated) | -17.1% | -16.1% | -2.39% | 105% | 93.1% | 3.62% |
| CCOC(=O)c1ccc(NC(=O)c2ccc(C)c(S(=O)(=O)N3CCOCC3)c2)cc1 | -7.03% | -5.64% | -3.41% | 12.8% (active) | – | 0.87% |
| CCNC(=O)CCn1nc(-c2ccc(Cl)cc2)c2ccccc2c1=O | -10.9% | -10.1% | -5.74% | 49.5% | – | 0.575% |
| N#CC1=C2SCN(c3ccccc3)CN2C(=O)CC1c1ccccc1Cl (configuration not stated) | 6.17% | – | -5.58% | 97.2% | 82.5% | 2.58% |
| CCCOc1cccc(C(=O)Nc2cccnc2)c1 | -6.8% | -0.66% | 3.16% | 92.6% | 96.2% | 0.93% |
| COc1cc(OC)c(NC(=O)CS(=O)(=O)Cc2nc(-c3ccc(C)cc3)oc2C)cc1Cl | -22.6% | -17% | -1.21% | 85.5% | 78.1% | 1.96% |
| COc1cc(C2CC(=O)c3c([nH]c(C(=O)OCCOC(C)C)c3C)C2)cc(OC)c1OC (configuration not stated) | -15.2% | -28.2% | -2.78% | – | 42.7% | 1.85% |
| CN(C)c1ccc(-c2noc(C3CCN(S(=O)(=O)c4cccc(Cl)c4)CC3)n2)cc1 | -5.86% | -11.7% | 3.01% | 82.5% | 94.2% | 2.6% |
| CSc1nc(NCCOCCO)c2sc3nc(-c4ccco4)c4c(c3c2n1)CCC4 | -7.22% | 0.84% | -4.7% | 81.3% | – | 1.51% |
| Cn1c(-n2c(CCCN3C(=O)c4ccccc4C3=O)nc3ccccc3c2=O)nc2ccccc21 | -1.74% | 2.53% | -3.91% | 84.5% | 87.2% | 2.62% |
| COc1ccc(C(=O)/C=C/Nc2cc(C)on2)cc1 | -11.9% | -11.9% | -0.71% | – | 97% | – |
| Cc1c(C(=O)NCc2cccs2)oc2ccc(S(=O)(=O)N3CCOCC3)cc12 | -0.625% | -4.37% | -4.32% | 79.6% | – | 0.46% |
